One test deals with HCT-116. Briefly: Antiproliferative activity against human HCT116 cells after 72 hrs by SRB assay. In kind it is functional, cell-based. Particulars: HCT-116, 72 h. A general note: In SRB staining, fixed cells bind dye roughly in proportion to their protein.
The next test has as its system EBC-1. Briefly: Antiproliferative activity against human EBC1 cells after 72 hrs by SRB assay. The following applies: EBC-1, 72 h. In kind it is functional, cell-based.
Test [1] addresses T1, Histone deacetylase 1 (Homo sapiens, UniProt Q13547). Briefly: Inhibition of recombinant human full length HDAC1 expressed in baculovirus infected Sf9 insect cells using biotinylated lysine 9 acetylated histone H3 (1 to 21 residues) as substrate incubated for 5 mins followed by substrate addition measured after 60 mins by HTRF assay. On the technique in general: TR-FRET usually uses a lanthanide donor and a delayed reading to cut background.

For test [2], the target named is T2, Hepatocyte growth factor receptor (Homo sapiens, UniProt P08581). The test can be described thus: Inhibition of recombinant human His-tagged c-Met cytoplasmic domain (956 to 1390 residues) expressed in baculovirus expression system using poly (Glu,Tyr)4:1 as substrate after 60 mins by spectrophotometric analysis.
The target in test [3] is T2, Hepatocyte growth factor receptor. The test can be described thus: Inhibition of c-MET in human EBC1 cells assessed as decrease in Erk1/2 phosphorylation at Thr202/Tyr204 residues after 24 hrs by Western blot analysis. It is filed as cell-based. Put shortly: (§1)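 Intact EBC-1 cells were treated with the compound at several concentrations for 24 h. Protein levels were then read by immunoblotting with specific antibodies.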
On the technique in general: In western blotting, separated proteins are transferred to a membrane and probed.

Test [4] deals with T1, Histone deacetylase 1. Briefly: Potency index, ratio of chidamide IC50 to compound IC50 for recombinant human full length HDAC1 expressed in baculovirus infected Sf9 insect cells.
For test [5], the target named is T2, Hepatocyte growth factor receptor. Briefly: Inhibition of phosphorylation of c-MET at Tyr1234/1235 residues in human EBC1 cells after 24 hrs by Western blot analysis. In kind it is cell-based. Put shortly:
as §1

Test [6] has as its target T1, Histone deacetylase 1. The test can be described thus: Inhibition of HDAC1 in human EBC1 cells assessed as increase in acetyl-Histone H3 levels at Lys9/Lys14 residues at 0.01 to 10 uM after 24 hrs by Western blot analysis. It is filed as cell-based. An outline of the steps: as §1
Test [7] addresses T1, Histone deacetylase 1. The test can be described thus: Inhibition of HDAC1 in human EBC1 cells assessed as increase in p21 levels at 0.01 to 10 uM after 24 hrs by Western blot analysis. It is filed as cell-based. An outline of the steps:
as §1

Test [8] deals with T3, Protein deacetylase HDAC6 (Homo sapiens) (UniProt Q9UBN7).
T3 sequence (whole entry): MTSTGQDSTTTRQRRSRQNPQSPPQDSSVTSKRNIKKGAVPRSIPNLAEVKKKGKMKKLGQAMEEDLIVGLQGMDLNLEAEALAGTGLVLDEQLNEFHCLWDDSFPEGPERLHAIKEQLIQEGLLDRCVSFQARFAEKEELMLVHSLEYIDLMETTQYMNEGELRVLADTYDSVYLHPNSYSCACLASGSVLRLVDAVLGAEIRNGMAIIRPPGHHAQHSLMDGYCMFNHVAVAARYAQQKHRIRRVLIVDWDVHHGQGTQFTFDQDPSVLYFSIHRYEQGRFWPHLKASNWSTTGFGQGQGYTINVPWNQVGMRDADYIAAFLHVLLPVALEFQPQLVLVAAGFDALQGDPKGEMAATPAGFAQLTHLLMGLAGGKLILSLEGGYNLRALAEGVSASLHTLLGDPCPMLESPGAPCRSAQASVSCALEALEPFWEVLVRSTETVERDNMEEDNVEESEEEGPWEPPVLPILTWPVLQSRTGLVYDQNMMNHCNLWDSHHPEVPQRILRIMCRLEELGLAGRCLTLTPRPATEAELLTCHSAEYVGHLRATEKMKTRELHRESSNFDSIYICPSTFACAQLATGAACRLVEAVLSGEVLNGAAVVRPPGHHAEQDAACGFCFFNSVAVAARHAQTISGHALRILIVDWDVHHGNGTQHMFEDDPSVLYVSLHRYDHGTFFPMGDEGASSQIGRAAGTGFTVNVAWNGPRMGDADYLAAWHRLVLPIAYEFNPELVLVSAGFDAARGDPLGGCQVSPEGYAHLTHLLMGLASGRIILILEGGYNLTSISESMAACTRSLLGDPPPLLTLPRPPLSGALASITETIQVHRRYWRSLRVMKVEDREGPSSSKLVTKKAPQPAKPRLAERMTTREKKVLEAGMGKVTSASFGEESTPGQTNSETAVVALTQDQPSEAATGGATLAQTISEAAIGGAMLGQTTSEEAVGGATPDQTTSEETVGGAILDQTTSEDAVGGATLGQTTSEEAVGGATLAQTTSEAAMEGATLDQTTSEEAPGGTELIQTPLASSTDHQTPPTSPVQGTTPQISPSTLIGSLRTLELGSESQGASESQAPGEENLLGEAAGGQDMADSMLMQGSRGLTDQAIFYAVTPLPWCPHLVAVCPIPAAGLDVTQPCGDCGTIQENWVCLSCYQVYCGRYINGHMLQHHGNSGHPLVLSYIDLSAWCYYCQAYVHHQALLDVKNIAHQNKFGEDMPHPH
The test can be described thus: Inhibition of HDAC6 in human EBC1 cells assessed as […] in acetyl alpha-tubulin level at Lys40 at 0.01 to 10 uM after 24 hrs by Western blot analysis. It is filed as cell-based.

Test [9] addresses T2, Hepatocyte growth factor receptor. Briefly: Inhibition of c-MET in human EBC1 cells assessed as decrease in Akt phosphorylation at Ser473 residues after 24 hrs by Western blot analysis. It is filed as cell-based. Put shortly:
as §1

Each structure is given as a SMILES string. Active and inactive are the calls of the source. The rule behind the calls is not given here.

Broadly, the IC50 is the concentration needed to halve the response being measured.

T1 sequence (Q13547 whole entry, the tested form may be a part): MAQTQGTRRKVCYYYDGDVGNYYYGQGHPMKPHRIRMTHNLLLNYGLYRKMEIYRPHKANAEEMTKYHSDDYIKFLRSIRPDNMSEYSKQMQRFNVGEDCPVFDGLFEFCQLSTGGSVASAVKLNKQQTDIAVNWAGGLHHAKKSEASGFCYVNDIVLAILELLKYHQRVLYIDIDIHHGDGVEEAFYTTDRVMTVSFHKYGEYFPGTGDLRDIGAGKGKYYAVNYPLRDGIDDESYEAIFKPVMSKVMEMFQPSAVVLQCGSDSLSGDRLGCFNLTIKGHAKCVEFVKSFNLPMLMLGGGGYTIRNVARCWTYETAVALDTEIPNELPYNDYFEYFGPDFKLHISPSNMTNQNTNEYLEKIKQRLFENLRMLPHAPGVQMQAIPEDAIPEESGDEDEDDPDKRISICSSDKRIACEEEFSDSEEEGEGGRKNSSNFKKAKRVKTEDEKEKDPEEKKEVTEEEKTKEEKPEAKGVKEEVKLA
T2 sequence (P08581 whole entry, the tested form may be a part): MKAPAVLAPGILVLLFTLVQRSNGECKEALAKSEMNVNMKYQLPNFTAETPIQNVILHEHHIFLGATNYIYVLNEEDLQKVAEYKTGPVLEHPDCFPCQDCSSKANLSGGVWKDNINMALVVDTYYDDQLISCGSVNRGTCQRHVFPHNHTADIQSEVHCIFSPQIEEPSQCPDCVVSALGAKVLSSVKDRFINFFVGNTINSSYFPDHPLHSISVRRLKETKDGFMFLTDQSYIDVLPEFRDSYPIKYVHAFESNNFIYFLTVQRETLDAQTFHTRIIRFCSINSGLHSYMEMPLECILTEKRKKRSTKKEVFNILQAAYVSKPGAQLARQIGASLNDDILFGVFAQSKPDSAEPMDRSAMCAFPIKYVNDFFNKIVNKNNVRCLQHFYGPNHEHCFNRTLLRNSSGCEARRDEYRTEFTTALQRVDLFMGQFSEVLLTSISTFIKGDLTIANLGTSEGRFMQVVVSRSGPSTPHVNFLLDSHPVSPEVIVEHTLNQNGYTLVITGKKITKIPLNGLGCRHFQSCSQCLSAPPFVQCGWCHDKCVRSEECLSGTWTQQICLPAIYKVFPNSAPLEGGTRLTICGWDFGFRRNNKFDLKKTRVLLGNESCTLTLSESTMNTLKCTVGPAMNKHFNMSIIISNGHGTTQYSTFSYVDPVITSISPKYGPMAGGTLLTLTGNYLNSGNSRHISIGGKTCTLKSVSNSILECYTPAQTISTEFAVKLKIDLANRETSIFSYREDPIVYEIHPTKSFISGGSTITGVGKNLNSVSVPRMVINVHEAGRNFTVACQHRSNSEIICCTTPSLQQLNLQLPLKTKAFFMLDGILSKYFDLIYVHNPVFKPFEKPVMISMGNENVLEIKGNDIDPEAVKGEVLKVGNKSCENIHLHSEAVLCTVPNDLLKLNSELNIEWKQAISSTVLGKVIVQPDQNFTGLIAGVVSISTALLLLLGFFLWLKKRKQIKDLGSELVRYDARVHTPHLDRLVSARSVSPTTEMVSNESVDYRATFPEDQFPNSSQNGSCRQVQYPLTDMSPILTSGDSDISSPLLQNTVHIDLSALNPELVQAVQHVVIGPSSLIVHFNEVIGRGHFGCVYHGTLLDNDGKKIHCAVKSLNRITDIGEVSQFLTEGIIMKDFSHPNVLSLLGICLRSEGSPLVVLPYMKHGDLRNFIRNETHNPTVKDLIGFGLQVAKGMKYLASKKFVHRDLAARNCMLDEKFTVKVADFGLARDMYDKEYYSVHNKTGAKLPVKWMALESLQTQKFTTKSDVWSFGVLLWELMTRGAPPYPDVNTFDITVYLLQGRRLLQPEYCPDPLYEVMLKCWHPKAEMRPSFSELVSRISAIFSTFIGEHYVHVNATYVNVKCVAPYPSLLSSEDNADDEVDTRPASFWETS

Regarding `Nc1cc(F)ccc1NC(=O)c1ccc(CNC(=O)/C=C/c2cccnc2)cc1` [TUCIDINOSTAT], the IC50 came out at 7.8 µM in the test on HCT-116 and 2900 nM with EBC-1.

Take `Cn1cc(-c2ccc(=O)n(CCOc3ccnc4cc(OCCCCCS)ccc34)n2)cn1`: the half-maximal inhibitory concentration (IC50) was more than 10 µM in the test on HCT-116, 329 nM on Histone deacetylase 1 [1], 640 nM in the test on EBC-1 and 1.5 nM in test [2].

As for `Cn1cc(-c2ccc(=O)n(CCOc3ccnc4cc(OCCCC(=O)NO)ccc34)n2)cn1`, the concentration for half-maximal inhibition (IC50) with HCT-116 is more than 10 µM; at Histone deacetylase 1 [1], more than 1000 nM; in the test on EBC-1 it was 870 nM; in test [2], 1 nM.

With `O=c1ccc(-n2ccc3ccc(F)cc32)nn1CCOc1ccnc2cc(OCCCN3CCOCC3)ccc12`, the 50% inhibitory concentration (IC50) in the test on HCT-116 was more than 10 µM; at Histone deacetylase 1 [1], more than 1000 nM; in the test on EBC-1, 60 nM; in test [2] it was 0.84 nM.

Consider `Cn1cc(-c2ccc(=O)n(CCOc3ccnc4cc(OCc5ccc(/C=C/C(=O)Nc6ccccc6N)cc5)ccc34)n2)cn1`, for which the concentration for half-maximal inhibition (IC50) was more than 10 µM with HCT-116, more than 1000 nM on Histone deacetylase 1 [1], 490 nM in the test on EBC-1 and 1.1 nM in test [2].

`Cn1cc(-c2ccc(=O)n(CCOc3ccnc4cc(OCCCCCCC(=O)NO)ccc34)n2)cn1`: the IC50 in the test with HCT-116 is more than 10 µM; on Histone deacetylase 1 [1] it was 18 nM; with EBC-1 it was 210 nM; in test [2] it was 0.54 nM.

As for `Cn1cc(-c2ccc(=O)n(CCOc3ccnc4cc(-c5ccc(C(=O)Nc6ccccc6N)s5)ccc34)n2)cn1`, the half-inhibitory concentration (IC50) in the test on HCT-116 was more than 10 µM; at Histone deacetylase 1 [1], 467 nM; in the test with EBC-1, 120 nM; in test [2], 1.3 nM.

With `Cn1cc(-c2ccc(=O)n(CCOc3ccnc4cc(OCc5ccc(C(=O)Nc6ccccc6N)cc5)ccc34)n2)cn1`, the IC50 was determined as 1.8 µM in the test on HCT-116, 156 nM on Histone deacetylase 1 [1], 42 nM with EBC-1 and 0.44 nM in test [2].

On to `Cn1cc(-c2ccc(=O)n(CCOc3ccnc4cc(OCCCCC(=O)NO)ccc34)n2)cn1`, for which the IC50 is more than 10 µM with HCT-116, more than 1000 nM at Histone deacetylase 1 [1], 370 nM with EBC-1 and 0.96 nM in [2].

With `Cn1cc(-c2ccc(=O)n(CCOc3ccnc4cc(OCc5ccc(/C=C/C(=O)Nc6ccccc6N)nc5)ccc34)n2)cn1`, the IC50 with HCT-116 amounted to 7.9 µM; on Histone deacetylase 1 [1] it was 625 nM; in the test on EBC-1 it was 46 nM; in [2], 0.63 nM.

On to `CC(=O)CCCCCOc1ccc2c(OCCn3nc(-c4cnn(C)c4)ccc3=O)ccnc2c1`, for which the 50% inhibitory concentration (IC50) in the test on HCT-116 is more than 10 µM; at Histone deacetylase 1 [1], more than 1000 nM; in the test with EBC-1 it was 25 nM; in test [2], 1 nM.

On to `Cn1cc(-c2ccc(=O)n(CCOc3ccnc4cc(OCc5ccc(CCC(=O)Nc6ccccc6N)cc5)ccc34)n2)cn1`, for which the IC50 with HCT-116 was more than 10 µM; on Histone deacetylase 1 [1] it was more than 1000 nM; with EBC-1 it was 210 nM; in test [2], 5.1 nM.

`CNC(=O)CCCCCOc1ccc2c(OCCn3nc(-c4cnn(C)c4)ccc3=O)ccnc2c1`: the IC50 in the test with HCT-116 was more than 10 µM; on Histone deacetylase 1 [1] it was more than 1000 nM; in the test on EBC-1, 79 nM; in test [2] it was 1.2 nM.

Take `Cn1cc(-c2ccc(=O)n(CCOc3ccnc4cc(C(=O)Nc5ccccc5N)ccc34)n2)cn1`: the IC50 with HCT-116 was more than 10 µM; at Histone deacetylase 1 [1] it was more than 1000 nM; in the test on EBC-1, more than 10000 nM; in test [2], 37 nM.

For the compound `Cn1cc(-c2ccc(=O)n(CCOc3ccnc4cc(Nc5ccc(C(=O)Nc6ccccc6N)nc5)ccc34)n2)cn1`, the IC50 is more than 10 µM in the test on HCT-116, 129 nM at Histone deacetylase 1 [1], 450 nM in the test on EBC-1 and 3.7 nM in [2].

As to `Cn1cc(-c2ccc(=O)n(CCOc3ccnc4cc(OCCCOc5ccc(C(=O)Nc6ccccc6N)nc5)ccc34)n2)cn1`, the IC50 in the test with HCT-116 is 1.3 µM; on Histone deacetylase 1 [1] it was 38 nM; with EBC-1, 58 nM; in test [2], 0.71 nM. The inhibition result in test [3], in test [5] and in test [9] was “Dose-dependent effect” throughout. In addition, the Ratio IC50 on Histone deacetylase 1 [4] is 4. Also, the inhibition entry on Histone deacetylase 1 [6] and on Histone deacetylase 1 [7] was “Active” each time. In test [8], the inhibition entry is “inactive”.

In the case of `Cn1cc(-c2ccc(=O)n(CCOc3ccnc4cc(OCCCCCC(=O)Nc5ccccc5N)ccc34)n2)cn1`, the 50% inhibitory concentration (IC50) amounted to 7 µM with HCT-116, 221 nM at Histone deacetylase 1 [1], 370 nM in the test with EBC-1 and 0.96 nM in test [2].

As to `Cn1cc(-c2ccc(=O)n(CCOc3ccnc4cc(OCCCCCC(=O)NO)ccc34)n2)cn1`, the IC50 with HCT-116 is more than 10 µM; on Histone deacetylase 1 [1], 216 nM; with EBC-1 it was 460 nM; in [2], 0.73 nM.
